Experimental findings from ChEMBL document CHEMBL4513216, “Probing the Open Global Health Chemical Diversity Library for Multistage-Active Starting Points for Next-Generation Antimalarials” (ACS Infect Dis, 2020) are described below.

This data set can be described thus: Toxicity liver stage against HepG2, at 10uM. It is filed as cell-based. Also on record: test concentration 10 uM, cell line HepG2-A16-CD81EGFP. As to conditions: human, HepG2-A16-CD81EGFP cells; read-out: INHIBITION
The essentials:
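Uninfected HepG2-A16-CD81EGFP cells, 3 × 10^3 per well, 1536-well, plated on prespotted compound at 10 μM final, parasite-free screening media added to match infected plates; puromycin 10 μM positive, DMSO 0.5% negative; run in parallel with 48 h PbLuc assay at 37 °C, 5% CO2; viability by CellTiter-Glo luminescence, normalized to controls.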

Molecules are shown by their SMILES.

Turning to `CCNc1nc2cn(-c3ccc(CC)cc3)c(=O)c-2c[nH]1`, the cytotoxicity at 10 µM was -3.31%.

Turning to `COc1ccc(F)cc1C(=O)Nc1nnc(C)s1`, the cytotoxicity at 10 µM amounted to 11.1%.

Take `CCCN(Cc1ccc(S(=O)(=O)NC)cc1)Cc1ccccc1OC`: the cytotoxicity at 10 µM is -0.89%.

Consider `NC(=O)C1(Cc2ccc(-c3ccccc3)cc2)CCNC1` (stereo not drawn), for which the cytotoxicity at 10 µM stood at 11.5%.

Turning to `COCC1CN(S(=O)(=O)c2ccc(C)cc2)Cc2c1cnn2C` (stereo not drawn), the cytotoxicity at 10 µM is -5.37%.

In the case of `CCn1c(CN(C)C(C)CSC)nc2c(F)cccc21` (stereo not drawn), the cytotoxicity at 10 µM amounted to 5.73%.

Consider `Cc1cnn(C2CN(CC(=O)N(C)Cc3cccs3)C2)c1`, for which the cytotoxicity at 10 µM was -16.1%.

As to `CCN1CC[C@@]2(C(=O)N3CCOCC3)CCN(C(=O)CC(C)C)CC[C@@H]12`, the cytotoxicity at 10 µM was determined as 3.56%.

Take `O=C(CCCc1ccccn1)NCC(O)c1c(F)cccc1F` (stereo not drawn): the cytotoxicity at 10 µM was -7.85%.

In the case of `COc1ccc(Cl)cc1C(=O)N1CCCC(c2cc(C)[nH]n2)C1` (stereo not drawn), the cytotoxicity at 10 µM was -10.1%.

Take `O=C(O)c1cccc(N2C[C@H](NC(=O)C3CCOCC3)[C@@H](C3CC3)C2)n1`: the cytotoxicity at 10 µM was -4.31%.

With `Cc1nn(C)cc1S(=O)(=O)NCC(c1ccccc1)N1CCCCCC1` (stereo not drawn), the cytotoxicity at 10 µM is -13.6%.

As for `CCOC(=O)[C@@H]1[C@@H](O)C(=O)N(C)C12CCN(C(=O)c1ccco1)CC2`, the cytotoxicity at 10 µM is -2.36%.

With `O=C(NCC1CCCO1)c1nc2c(s1)CCCN2Cc1ccccc1` (stereo not drawn), the cytotoxicity at 10 µM is 1.84%.

Consider `COCCN(C)C[C@@H]1CN(C(=O)C(C)(C)c2ccccc2)C[C@@H]1CO`, for which the cytotoxicity at 10 µM is 16.7%.

Take `OCCC1CCN(c2ccnc3ccsc23)C1` (stereo not drawn): the cytotoxicity at 10 µM came out at 2.35%.

In the case of `CCS(=O)(=O)N[C@H]1CN(Cc2noc(COC)n2)C[C@@H]1C1CC1`, the cytotoxicity at 10 µM is -3.22%.

Take `COCC(=O)N1CCN(c2cc(-n3cccc3)nc(C)n2)CC1`: the cytotoxicity at 10 µM is -6.81%.

Take `CN(C)Cc1csc(-c2nccn2Cc2ccc(C(=O)O)cc2)c1`: the cytotoxicity at 10 µM was -1.3%.

For `Cc1nc(CN2CCN(C(=O)c3ccc(=O)n(C)c3)CC2)cs1`, the cytotoxicity at 10 µM was -2.95%.

In the case of `CC(=O)N1CCC2(CC1)CC[C@@]1(C(=O)N(C)C)CN(S(C)(=O)=O)C[C@@H]21`, the cytotoxicity at 10 µM is -1.56%.

With `Cc1ncnc2c1CCN(CC1CCOC1)CC2` (stereo not drawn), the cytotoxicity at 10 µM is -67.2%.

For `CN1CCCN(c2ncnc(N3CCOCC3)c2N)CC1`, the cytotoxicity at 10 µM came to 1.08%.

As for `CC(C)c1nnc2n1CCN(CCS(=O)(=O)c1ccccc1)C2`, the cytotoxicity at 10 µM was -8.22%.

On to `CNC(=O)CN(C)c1nc(-c2ccc(C(N)=O)cc2)nc2c1CCNC2`, for which the cytotoxicity at 10 µM came out at 3.62%.

As for `Cc1ccc(C(C)NC(=O)CNCCn2cccn2)cc1C` (stereo not drawn), the cytotoxicity at 10 µM is -6.63%.

For the compound `O=C(C1SCCc2sccc21)N1CCN(C2CC2)C(=O)C1` (stereo not drawn), the cytotoxicity at 10 µM was found to be 3.24%.

Take `CN(Cc1ccco1)[C@@H]1CN(Cc2ccsc2)C[C@@H]2CCCO[C@@H]21`: the cytotoxicity at 10 µM was 9.59%.

Consider `CC(O)CN1CCC(CNCc2c[nH]nc2C(C)(C)C)CC1` (stereo not drawn), for which the cytotoxicity at 10 µM was -8.55%.

Consider `Cn1nccc1CCC(=O)N1CCOC(c2cnccn2)C1` (stereo not drawn), for which the cytotoxicity at 10 µM was -25.9%.

Turning to `CC(C)NC(=O)N1CCC2(CC1)C(=O)NCCN2Cc1ccccc1`, the cytotoxicity at 10 µM is 1.29%.

On to `Cc1cccc(CN2C(=O)CCC23CCNCC3)n1`, for which the cytotoxicity at 10 µM is 0.758%.

Take `N#Cc1nccnc1N1CCC(Cc2ccccc2)C1` (stereo not drawn): the cytotoxicity at 10 µM was -8.68%.

In the case of `Cc1ccsc1CN(Cc1ccccn1)CC(C)C`, the cytotoxicity at 10 µM was -13.4%.

In the case of `CCOCC(O)CN1CCN(C(=O)C(C)(C)CC)CC1` (stereo not drawn), the cytotoxicity at 10 µM is -20.7%.

With `CCC(C)N1Cc2c(C(=O)N3CCOCC3)nn(C)c2C1` (stereo not drawn), the cytotoxicity at 10 µM was -95.9%.

Consider `CO[C@H]1CCN(Cc2cccs2)[C@@H]2CN(Cc3ccncc3)C[C@H]12`, for which the cytotoxicity at 10 µM was 2.31%.

As for `CCN1CCN(C(=O)c2ccnc(N(C)C)c2)CC1`, the cytotoxicity at 10 µM was -0.0916%.

As to `O=C(C1CCC1)N1CCC(=O)N(C2CC2)Cc2cc(F)ccc21`, the cytotoxicity at 10 µM is -7.76%.

Take `CC(C)CCC(=O)N1CCC2(CC1)OCCO2`: the cytotoxicity at 10 µM was -0.457%.

For `Nc1cc2c(nn1)CCN(C(=O)Cc1ccc3c(c1)CCCC3)C2`, the cytotoxicity at 10 µM came to 0.696%.

For `Cc1cnc(NC(=O)N2CCCCCC2)s1`, the cytotoxicity at 10 µM is -2.81%.

For `Cc1ncc(C)c(N2CCC(Cc3ccc(Cl)cc3)(C(=O)O)CC2)n1`, the cytotoxicity at 10 µM was -6.28%.

Consider `CN1C(=O)C2(CCN(CC3CCC3)C2)c2ccccc21` (stereo not drawn), for which the cytotoxicity at 10 µM is -71.3%.

`Cc1cc(Br)ccc1NCc1ccc(C(=O)N(C)C)[nH]1`: the cytotoxicity at 10 µM is 5.68%.

In the case of `COc1cc(C(=O)N2CCCC(c3cc(C)[nH]n3)C2)ccc1C` (stereo not drawn), the cytotoxicity at 10 µM is -17.5%.

As for `CN1CCOC(C)(C(=O)Nc2nc(C(C)(C)C)cs2)C1` (stereo not drawn), the cytotoxicity at 10 µM was found to be 6.52%.

With `Cn1cc(C(=O)N2CCCCC2CCc2ccccc2)cn1` (stereo not drawn), the cytotoxicity at 10 µM is -7.45%.

Turning to `CCC(=O)N1CCC2(CC1)CC(CC(N)=O)c1ccc(F)cc12` (stereo not drawn), the cytotoxicity at 10 µM was 11.8%.

`CCc1nc(C)ncc1C(=O)N1CCCC(n2nc(C)nc2C)C1` (stereo not drawn): the cytotoxicity at 10 µM is -8.47%.

As to `CC1(c2ccc(Br)cc2)CC(=O)N(CCC#N)C1=O` (stereo not drawn), the cytotoxicity at 10 µM turned out to be 0.923%.

In the case of `Cc1nc(N2CCCC2)nc2c1CCN(C(=O)C1CCC1)CC2`, the cytotoxicity at 10 µM worked out at 3.39%.

In the case of `COc1cc(CN2CCCC(Nc3cccc(F)c3)C2)cc(OC)c1O` (stereo not drawn), the cytotoxicity at 10 µM turned out to be 1.66%.

For the compound `CN1CCc2cc(C(=O)N(C)C)c(NCC3CC3)nc2CC1`, the cytotoxicity at 10 µM was determined as 7.8%.

Consider `COc1ccnc(N2CCN(C(=O)Cc3csc(C)n3)CC2)n1`, for which the cytotoxicity at 10 µM is -15.6%.

For `CCC(NC(=O)C1CCN(S(C)(=O)=O)CC1)c1ccc(C)cc1` (stereo not drawn), the cytotoxicity at 10 µM was -5.85%.

For the compound `COc1ccc(C)c2c1N(C(=O)c1cnc(C)s1)CCC2`, the cytotoxicity at 10 µM is -1.46%.

Turning to `CCc1nccn1C1CCCN(C(=O)c2ccc(C(=O)NC)nc2)C1` (stereo not drawn), the cytotoxicity at 10 µM was -6.33%.

For the compound `CCC(=O)N1CCCN(Cn2nc(C)c(Br)c2C)CC1`, the cytotoxicity at 10 µM worked out at 6.1%.

As for `CN(Cc1ccc2nonc2c1)C(=O)CCc1cc2n(n1)CCCNC2`, the cytotoxicity at 10 µM was -9.46%.

On to `COc1ccc(-c2cnc(CN3CCCC3CO)o2)cc1` (stereo not drawn), for which the cytotoxicity at 10 µM was 9.38%.

In the case of `COc1ccc(OC)c(Nc2nc3c(C)nn(C)c3c(=O)n2C)c1`, the cytotoxicity at 10 µM is -2.73%.

Take `Cc1cncc(C2CCN(Cc3ccsc3)CC2)n1`: the cytotoxicity at 10 µM stood at 4.86%.

Turning to `CCS(=O)(=O)c1ccc(N2CCC(NC(C)=O)CC2)cc1`, the cytotoxicity at 10 µM turned out to be 10.6%.

As for `Cc1nnc(NCc2ccc(SC(F)F)cc2)o1`, the cytotoxicity at 10 µM was 6.48%.

`CC(C)C(=O)N1CCC(C)(c2cc(O)[nH]n2)CC1`: the cytotoxicity at 10 µM is -14.5%.

`COCc1cc(N(C)Cc2ccccn2)nc(C(C)(C)C)n1`: the cytotoxicity at 10 µM was 12.1%.

As for `Cc1c(CCC(=O)N2CCCC2c2ccnc(N(C)C)c2)cnn1C` (stereo not drawn), the cytotoxicity at 10 µM amounted to 0.469%.

For the compound `CC(=O)N1CCC(c2n[nH]c3nccnc23)CC1`, the cytotoxicity at 10 µM was -8.69%.

For `COc1ccc(CC(=O)NC2CCc3nc(C)cn3C2)cc1` (stereo not drawn), the cytotoxicity at 10 µM is 9.55%.

As to `Cn1cc(I)c(C(=O)NC2CCCC2)n1`, the cytotoxicity at 10 µM worked out at 5.53%.

For `CSC(CNS(C)(=O)=O)c1cccc(Cl)c1` (stereo not drawn), the cytotoxicity at 10 µM came out at 6.27%.

In the case of `OCCN1CCOC2(CCCN(c3cccc(F)c3)C2)C1` (stereo not drawn), the cytotoxicity at 10 µM came to 2.01%.
